Laboratory results reported in paper PMC4570879 (Journal of biomolecular screening, 2014).

Legend:
[1] = target: T1, Human recombinant catalytic domain of PERK (Homo sapiens, UniProt Q9NZJ5); conditions: published PERK inhibitor; cited from earlier work
T1 sequence (Q9NZJ5 536-1116): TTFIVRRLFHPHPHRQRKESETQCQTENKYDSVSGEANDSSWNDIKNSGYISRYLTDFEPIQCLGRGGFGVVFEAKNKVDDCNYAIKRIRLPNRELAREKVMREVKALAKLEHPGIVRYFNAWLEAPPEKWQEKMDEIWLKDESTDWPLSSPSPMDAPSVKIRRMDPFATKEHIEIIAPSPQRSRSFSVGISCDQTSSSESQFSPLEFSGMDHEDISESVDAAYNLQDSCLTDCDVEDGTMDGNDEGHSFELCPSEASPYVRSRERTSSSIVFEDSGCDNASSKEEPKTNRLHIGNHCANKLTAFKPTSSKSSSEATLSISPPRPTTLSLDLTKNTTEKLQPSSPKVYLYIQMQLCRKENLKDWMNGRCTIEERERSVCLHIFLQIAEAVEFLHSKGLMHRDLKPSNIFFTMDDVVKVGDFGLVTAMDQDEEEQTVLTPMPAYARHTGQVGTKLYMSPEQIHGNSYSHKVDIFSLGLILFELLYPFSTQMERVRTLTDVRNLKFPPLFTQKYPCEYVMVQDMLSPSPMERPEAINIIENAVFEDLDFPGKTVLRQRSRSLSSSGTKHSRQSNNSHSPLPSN

PERK = assay: Thapsigargin-induced eIF2α phosphorylation in MEFs; type: cell-based, mouse; conditions: wild-type MEFs, pretreated at 50 µM for 1 or 24 h, then thapsigargin 500 nM 1 h
How it was run: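 Wild-type mouse embryonic fibroblasts were grown in high-glucose DMEM with 4 mM L-glutamine, 10% FBS, penicillin/streptomycin and β-mercaptoethanol. Cells were pretreated with test compound at 50 µM for 1 or 24 h, then with 500 nM thapsigargin for 1 h; PERK⁻/⁻ MEFs served as control.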

[2] = target: T1, Human recombinant catalytic domain of PERK; assay: Radiometric PERK kinase assay; type: biochemical; conditions: method of replots
How it was run: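 Radiometric filter assay using GST-tagged human PERK catalytic domain (aa 536–1116) at 8 nM and full-length Flag-tagged eIF2α. Buffer was 20 mM HEPES pH 7.2, 10 mM MgCl₂, 150 mM NaCl, 0.01% Tween 20, with [γ-³³P]ATP, at room temperature. Initial velocity versus ATP was measured at fixed 10 µM eIF2α across several test compound concentrations. Reactions were stopped with 75 mM phosphoric acid, filter-captured, washed and scintillation-counted; no-PERK background; analysed by replots.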

| Compound | mechanism of action on PERK [1] | stress-dependent eIF2α phosphorylation (PERK) | mechanism of inhibition with respect to ATP ([2]; ATP variable, fixed eIF2α) | mechanism of inhibition with respect to eIF2α ([2]; eIF2α variable, fixed ATP) |
| --- | --- | --- | --- | --- |
| Cn1cc(-c2ccc3c(c2)CCN3C(=O)Cc2cccc(C(F)(F)F)c2)c2c(N)ncnc21 [GSK2606414, 7-Methyl-5-(1-{[3-(trifluoromethyl)phenyl]acetyl}-2,3-di-hydro-1H–indol-5-yl)-7H–p yrrolo[2,3-d]pyrimidin-4-amine] | ATP competitive |  |  |  |
| O=c1ccc2nccc3c4ccccc4n1c23 [LDN-0022506, canthin-6-one] |  | inhibited | noncompetitive | noncom-petitive |
